The pIC50 is the IC50 on a negative log10 scale, so that one unit is a factor of ten. Lower therefore signals a high IC50. What is called half-life is the time in which the quantity being followed falls by half.

pIC50: −log10 of the molar value.

23 compounds from ChEMBL document CHEMBL1151782, “Evaluation of new migrastatin and dorrigocin congeners unveils cell migration inhibitors with dramatically improved potency” (Bioorg Med Chem Lett, 2008) can be followed below.

The subject of data set [1] is MDA-MB-231. The experiment in a line: Inhibition of human MDA-MB-231 cell migration after 4 days by scratch wound healing assay. In kind it is functional, cell-based. The settings on record: MDA-MB-231, 96 h. The method in brief:
(§1)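 Wounds were scratched through confluent cell monolayers with a floating pin tool, then compounds were added at concentrations chosen to avoid cytotoxicity. Plates were incubated 4 days at 37°C, then fixed and stained. Fluorescence in the wound area quantified wound closure, and IC50 for inhibition of wound healing was reported.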

Data set [2] deals with 4T1. Put plainly: Inhibition of cell migration of mouse 4T1 cells after 4 days by scratch wound healing assay. The settings on record: 4T1, 96 h. The format is functional, cell-based. The method in brief: as §1
Data set [3] deals with MDA-MB-231. The experiment in a line: Cytotoxicity against human MDA-MB-231 cells. In kind it is functional, cell-based.
For data set [4], the system named is 4T1. The experiment in a line: Cytotoxicity against […] cells. The format is functional, cell-based.
Data set [5] in a line: Metabolic stability in mouse plasma assessed as half life. The format is ADME, cell-free.

For `C/C1=C/[C@@H](C)CC/C=C/CC/C=C/C(=O)O[C@@H]1[C@H](C)C(=O)C[C@H](O)CC1CC(=O)NC(=O)C1`, the pIC50 in data set [1] was 7.15; in data set [2] it was under 6.48; in data set [3] it was 6.00; in data set [4], 6.01.

Regarding `CO[C@@H](/C=C/CC/C=C/C(=O)O)[C@@H](O)[C@H](C)C(O)/C(C)=C/[C@H](C)C(=O)CCCC1CC(=O)NC(=O)C1` (stereo partly drawn), the pIC50 in data set [1], in data set [2], in data set [3] and in data set [4] was under 4.00 each time.

As for `C/C(=C\[C@@H](C)CC/C=C/CC/C=C/C(=O)O)[C@H](O)[C@H](C)C(=O)C[C@H](O)CC1CC(=O)NC(=O)C1`, the pIC50 in data set [1], in data set [2], in data set [3] and in data set [4] was under 4.00 each time.

Consider `C/C(=C\[C@@H](C)[C@H](O)C/C=C/CC/C=C/C(=O)O)[C@H](O)[C@H](C)C(=O)CCCC1CC(=O)NC(=O)C1`, for which the pIC50 in data set [1], in data set [2], in data set [3] and in data set [4] was under 4.00 throughout.

On to `C/C1=C/[C@@H](C)[C@H](O)C/C=C/CC/C=C/C(=O)O[C@@H]1[C@H](C)C(=O)C[C@H](O)CC1CC(=O)NC(=O)C1`, for which the pIC50 in data set [1], in data set [2], in data set [3] and in data set [4] was under 4.00 throughout.

In the case of `C/C(=C\[C@@H](C)[C@H](O)[C@@H](O)/C=C/CC/C=C/C(=O)O)[C@H](O)[C@H](C)C(=O)CCCC1CC(=O)NC(=O)C1`, the pIC50 in data set [1], in data set [2], in data set [3] and in data set [4] was under 4.00 throughout.

For the compound `C/C1=C/[C@@H](C)[C@H](O)C/C=C/CC/C=C/C(=O)O[C@@H]1[C@H](C)C(=O)/C=C/CC1CC(=O)NC(=O)C1`, the pIC50 in data set [1] was under 4.00; in data set [2] it was under 4.00; in data set [3], under 4.00; in data set [4], 5.07.

On to `C/C(=C\[C@@H](C)[C@H](O)C/C=C/CC/C=C/C(=O)O)[C@@H](O)[C@H](C)C(=O)CCCC1CC(=O)NC(=O)C1`, for which the pIC50 in data set [1], in data set [2], in data set [3] and in data set [4] was under 4.00 throughout.

As for `CO[C@H]1/C=C/CC/C=C/C(=O)O[C@H]([C@H](C)C(=O)/C=C/CC2CC(=O)NC(=O)C2)/C(C)=C\[C@@H](C)[C@@H]1O`, the pIC50 in data set [1], in data set [2], in data set [3] and in data set [4] was under 4.00 in each case.

On to `C/C(=C\[C@@H](C)[C@H](O)[C@@H](O)/C=C/CC/C=C/C(=O)O)[C@@H](O)[C@H](C)C(=O)CCCC1CC(=O)NC(=O)C1`, for which the pIC50 in data set [1], in data set [2], in data set [3] and in data set [4] was under 4.00 throughout.

Turning to `C/C(=C\[C@H](C)C(=O)CCCC1CC(=O)NC(=O)C1)[C@H](O)[C@@H](C)[C@H](O)[C@@H](O)/C=C/CC/C=C/C(=O)O`, the pIC50 in data set [1], in data set [2], in data set [3] and in data set [4] was under 4.00 in each case.

With `C/C(=C\[C@@H](C)CC/C=C/CC/C=C/C(=O)O)[C@@H](O)[C@H](C)C(=O)C[C@H](O)CC1CC(=O)NC(=O)C1`, the pIC50 was under 4.00 in data set [1], under 4.00 in data set [2], under 4.00 in data set [3] and 4.09 in data set [4].

In the case of `CO[C@H]1/C=C/CC/C=C/C(=O)O[C@H]([C@H](C)C(=O)C[C@H](O)CC2CC(=O)NC(=O)C2)/C(C)=C\[C@@H](C)[C@@H]1O`, the pIC50 was 5.74 in data set [1], 5.74 in data set [2], 5.28 in data set [3] and 5.28 in data set [4].

Regarding `CO[C@@H](/C=C/CC/C=C/C(=O)O)[C@@H](O)[C@H](C)/C=C(\C)[C@H](O)[C@H](C)C(=O)C[C@H](O)CC1CC(=O)NC(=O)C1`, the pIC50 in data set [1] was under 4.00; in data set [2] it was under 4.00; in data set [3], under 4.00; in data set [4], 4.70.

Take `C/C(=C\[C@H](C)C(=O)CCCC1CC(=O)NC(=O)C1)[C@H](O)[C@@H](C)[C@H](O)C/C=C/CC/C=C/C(=O)O`: the pIC50 in data set [1], in data set [2], in data set [3] and in data set [4] was under 4.00 throughout.

On to `C/C1=C/[C@@H](C)[C@H](O)[C@@H](O)/C=C/CC/C=C/C(=O)O[C@@H]1[C@H](C)C(=O)/C=C/CC1CC(=O)NC(=O)C1`, for which the pIC50 was under 4.00 in data set [1], under 4.00 in data set [2], 4.54 in data set [3] and 4.49 in data set [4].

Turning to `CO[C@@H](/C=C/CC/C=C/C(=O)O)[C@@H](O)[C@H](C)[C@@H](O)/C(C)=C/[C@H](C)C(=O)C[C@H](O)CC1CC(=O)NC(=O)C1`, the pIC50 in data set [1], in data set [2], in data set [3] and in data set [4] was under 4.00 each time.

As to `CO[C@H]1/C=C/CC/C=C/C(=O)O[C@H]([C@H](C)C(=O)CCCC2CC(=O)NC(=O)C2)/C(C)=C\[C@@H](C)[C@@H]1O` [MIGRASTATIN], the pIC50 is 4.77 in data set [1], 4.85 in data set [2], 5.34 in data set [3] and 5.24 in data set [4]. The half-life in data set [5] was determined as 5 min.

As to `C/C1=C/[C@@H](C)[C@H](O)C/C=C/CC/C=C/C(=O)O[C@@H]1[C@H](C)C(=O)CCCC1CC(=O)NC(=O)C1`, the pIC50 in data set [1], in data set [2], in data set [3] and in data set [4] was under 4.00 each time.

Regarding `C/C1=C/[C@@H](C)[C@H](O)[C@@H](O)/C=C/CC/C=C/C(=O)O[C@@H]1[C@H](C)C(=O)CCCC1CC(=O)NC(=O)C1`, the pIC50 in data set [1] is under 4.00; in data set [2], under 4.00; in data set [3], under 4.00; in data set [4], 4.36.

With `CO[C@@H](/C=C/CC/C=C/C(=O)O)[C@@H](O)[C@H](C)/C=C(\C)[C@@H](O)[C@H](C)C(=O)CCCC1CC(=O)NC(=O)C1`, the pIC50 in data set [1], in data set [2], in data set [3] and in data set [4] was under 4.00 each time.

Turning to `C/C1=C/[C@@H](C)C[C@@H](O)/C=C/CC/C=C/C(=O)O[C@@H]1[C@H](C)C(=O)C[C@H](O)CC1CC(=O)NC(=O)C1`, the pIC50 was under 4.00 in data set [1], under 4.00 in data set [2], 4.89 in data set [3] and 5.00 in data set [4].

As to `CO[C@@H](/C=C/CC/C=C/C(=O)O)[C@@H](O)[C@H](C)/C=C(\C)[C@H](O)[C@H](C)C(=O)CCCC1CC(=O)NC(=O)C1` [DORRIGOCIN A], the pIC50 in data set [1], in data set [2], in data set [3] and in data set [4] was under 4.00 throughout.
